Source: ChEMBL document CHEMBL5058577, “EUbOPEN Chemogenomics Library 2 (Multiplex)” (2022)

Test system: HEK-293T
Assay: Multiplex assay against HEK293T
Assay type: toxicity, cell-based
Conditions: human
In short: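 Cells stained live at seeding with Hoechst33342, BioTracker Green Microtubule Cytoskeleton Dye, MitoTracker Red and Annexin V Alexa Fluor 680 were imaged on a CQ1 microscope at 37°C and 5% CO2 after compound addition. Their classification by CellPathfinder machine-learning gating ran from Hoechst high-intensity objects versus normal cells, to healthy, pyknosed or fragmented nuclei among normal cells, to mitotic or apoptotic among pyknosed cells. Tubulin, mitochondrial-mass and membrane-permeability phenotypes are per cents of healthy-nucleus cells.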

[1] = 12 h, 1 µM, compound concentration 1 uM, replicate 1
[2] = 12 h, 1 µM, compound concentration 1 uM, replicate 2
[3] = 12 h, 10 µM, compound concentration 10 uM, replicate 1
[4] = 12 h, 10 µM, compound concentration 10 uM, replicate 2
[5] = 24 h, 1 µM, compound concentration 1 uM, replicate 1
[6] = 24 h, 1 µM, compound concentration 1 uM, replicate 2
[7] = 24 h, 10 µM, compound concentration 10 uM, replicate 1
[8] = 24 h, 10 µM, compound concentration 10 uM, replicate 2
[9] = 48 h, 1 µM, compound concentration 1 uM, replicate 1
[10] = 48 h, 1 µM, compound concentration 1 uM, replicate 2
[11] = 48 h, 10 µM, compound concentration 10 uM, replicate 1
[12] = 48 h, 10 µM, compound concentration 10 uM, replicate 2

CCC(=O)OCC(=O)[C@@]1(OC(=O)CC)[C@@H](C)C[C@H]2[C@@H]3CCC4=CC(=O)C=C[C@]4(C)[C@@]3(Cl)[C@@H](O)C[C@@]21C [BECLOMETHASONE DIPROPIONATE]
Population Apoptotic (%) [1]: 43%
Population Fragmented Nuclei (%) [1]: 8%
Population Healthy Nuclei (%) [1]: 75%
Population Hoechst High Intensity Objects (%) [1]: 7%
Population Membrane Permeable-Phenotype (%) [1]: 0%
Population Mitochondria Different-Phenotype (%) [1]: 60%
Population Mitotic Cells (%) [1]: 56%
Population Normal (%) [1]: 92%
Population Pyknosed Nuclei (%) [1]: 15%
Population Tubulin-Different-Phenotype (%) [1]: 48%
Total Cell Count [1]: 388
Population Apoptotic (%) [2]: 47%
Population Fragmented Nuclei (%) [2]: 5%
Population Healthy Nuclei (%) [2]: 74%
Population Hoechst High Intensity Objects (%) [2]: 4%
Population Mitochondria Different-Phenotype (%) [2]: 75%
Population Mitotic Cells (%) [2]: 52%
Population Normal (%) [2]: 95%
Population Pyknosed Nuclei (%) [2]: 19%
Population Tubulin-Different-Phenotype (%) [2]: 42%
Total Cell Count [2]: 356
Population Apoptotic (%) [3]: 60%
Population Fragmented Nuclei (%) [3]: 8%
Population Healthy Nuclei (%) [3]: 66%
Population Hoechst High Intensity Objects (%) [3]: 14%
Population Membrane Permeable-Phenotype (%) [3]: 0%
Population Mitochondria Different-Phenotype (%) [3]: 87%
Population Mitotic Cells (%) [3]: 39%
Population Normal (%) [3]: 85%
Population Pyknosed Nuclei (%) [3]: 25%
Population Tubulin-Different-Phenotype (%) [3]: 65%
Total Cell Count [3]: 236
Population Apoptotic (%) [4]: 68%
Population Fragmented Nuclei (%) [4]: 6%
Population Hoechst High Intensity Objects (%) [4]: 16%
Population Mitochondria Different-Phenotype (%) [4]: 93%
Population Mitotic Cells (%) [4]: 31%
Population Normal (%) [4]: 83%
Population Pyknosed Nuclei (%) [4]: 27%
Population Tubulin-Different-Phenotype (%) [4]: 35%
Total Cell Count [4]: 252
Population Apoptotic (%) [5]: 32%
Population Fragmented Nuclei (%) [5]: 7%
Population Healthy Nuclei (%) [5]: 81%
Population Hoechst High Intensity Objects (%) [5]: 4%
Population Membrane Permeable-Phenotype (%) [5]: 0%
Population Mitochondria Different-Phenotype (%) [5]: 40%
Population Mitotic Cells (%) [5]: 67%
Population Normal (%) [5]: 95%
Population Pyknosed Nuclei (%) [5]: 11%
Population Tubulin-Different-Phenotype (%) [5]: 31%
Total Cell Count [5]: 507
Population Apoptotic (%) [6]: 43%
Population Hoechst High Intensity Objects (%) [6]: 5%
Population Mitochondria Different-Phenotype (%) [6]: 52%
Population Mitotic Cells (%) [6]: 56%
Population Normal (%) [6]: 94%
Population Tubulin-Different-Phenotype (%) [6]: 18%
Total Cell Count [6]: 446
Population Apoptotic (%) [7]: 56%
Population Fragmented Nuclei (%) [7]: 13%
Population Healthy Nuclei (%) [7]: 65%
Population Hoechst High Intensity Objects (%) [7]: 11%
Population Membrane Permeable-Phenotype (%) [7]: 0%
Population Mitochondria Different-Phenotype (%) [7]: 89%
Population Mitotic Cells (%) [7]: 44%
Population Normal (%) [7]: 88%
Population Pyknosed Nuclei (%) [7]: 21%
Population Tubulin-Different-Phenotype (%) [7]: 73%
Total Cell Count [7]: 270
Population Apoptotic (%) [8]: 62%
Population Fragmented Nuclei (%) [8]: 5%
Population Healthy Nuclei (%) [8]: 71%
Population Hoechst High Intensity Objects (%) [8]: 9%
Population Mitochondria Different-Phenotype (%) [8]: 97%
Population Mitotic Cells (%) [8]: 37%
Population Normal (%) [8]: 90%
Population Pyknosed Nuclei (%) [8]: 23%
Population Tubulin-Different-Phenotype (%) [8]: 43%
Total Cell Count [8]: 243
Population Apoptotic (%) [9]: 30%
Population Fragmented Nuclei (%) [9]: 11%
Population Healthy Nuclei (%) [9]: 78%
Population Hoechst High Intensity Objects (%) [9]: 4%
Population Membrane Permeable-Phenotype (%) [9]: 0%
Population Mitochondria Different-Phenotype (%) [9]: 28%
Population Mitotic Cells (%) [9]: 69%
Population Normal (%) [9]: 95%
Population Pyknosed Nuclei (%) [9]: 9%
Population Tubulin-Different-Phenotype (%) [9]: 18%
Total Cell Count [9]: 742
Population Apoptotic (%) [10]: 31%
Population Fragmented Nuclei (%) [10]: 12%
Population Healthy Nuclei (%) [10]: 79%
Population Hoechst High Intensity Objects (%) [10]: 3%
Population Mitochondria Different-Phenotype (%) [10]: 32%
Population Mitotic Cells (%) [10]: 68%
Population Normal (%) [10]: 96%
Population Pyknosed Nuclei (%) [10]: 8%
Population Tubulin-Different-Phenotype (%) [10]: 17%
Total Cell Count [10]: 655
Population Apoptotic (%) [11]: 67%
Population Fragmented Nuclei (%) [11]: 14%
Population Healthy Nuclei (%) [11]: 72%
Population Hoechst High Intensity Objects (%) [11]: 5%
Population Membrane Permeable-Phenotype (%) [11]: 0%
Population Mitochondria Different-Phenotype (%) [11]: 72%
Population Mitotic Cells (%) [11]: 32%
Population Normal (%) [11]: 94%
Population Pyknosed Nuclei (%) [11]: 13%
Population Tubulin-Different-Phenotype (%) [11]: 43%
Total Cell Count [11]: 347
Population Apoptotic (%) [12]: 65%
Population Fragmented Nuclei (%) [12]: 12%
Population Mitochondria Different-Phenotype (%) [12]: 90%
Population Mitotic Cells (%) [12]: 34%
Population Pyknosed Nuclei (%) [12]: 15%
Population Tubulin-Different-Phenotype (%) [12]: 62%
Total Cell Count [12]: 283
